These compounds were tested on E. coli BW25113 ΔtolC growth inhibition, OD615 (assay: E. coli ΔtolC antibacterial growth inhibition – strain BW25113 ΔtolC::kan, dose response (AID 617)).
Outline: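 Material: E. coli BW25113 ΔtolC::kan bacteria; input: inoculum from 1:1000-diluted 1.5 h subculture; medium: kanamycin-containing LB broth, 50 µg/mL; dosing: compounds in serially diluted dose-response series; incubation: 20 h exposure at 37 °C; measured by: absorbance at 615 nm; control set: chloramphenicol control, 30 µM final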

Going from `N#Cc1c(NC(NC(=O)c2ccco2)C(=O)c2ccccc2)sc2c1CCCC2` (stereo not given) to `O=C(CSc1nc2ccccc2o1)Nc1nc2c(s1)CCCC2`, the IC50 falls from 13.5 µM to 8.02 µM (1.7-fold). The second is the more potent here.

First: CCOC(=O)c1cc(CC)sc1NC(=O)Cc1ccsc1
Second: CCOC(=O)c1cnc(-n2cc(C)cn2)nc1Nc1ccccc1OCC
The IC50 of the first is 1.6-fold lower: 10.3 µM for the first, 16 µM for the second.

Compared with `CCn1c(SCC(=O)OC2CCCCC2)nc2ccccc2c1=O`, `O=C(NC1CCCCC1)c1nc2c(nnn2Cc2ccccc2Cl)c(=O)[nH]1` is 1.9-fold lower in IC50: 11.8 µM for the first, 6.11 µM for the second.

`c1ccc(-c2nc(N3CCCCCC3)nc(-n3ccnc3)n2)cc1` and `O=S(=O)(N1CCCCC1)n1c(Cc2ccccc2)nc2ccccc21` are within 1.5-fold of each other in IC50: 7.72 µM for the first, 6.89 µM for the second.

First: CCCSc1oc(-c2ccco2)nc1S(=O)(=O)c1ccccc1
Second: Brc1ccc(-c2nc(-c3ccccc3)no2)o1
The IC50 of the first is 3.1-fold lower: 9.73 µM for the first, 30.1 µM for the second.

Going from `C=C(C)COc1ccc(-c2n[nH]c(C)c2-c2ccccc2)c(O)c1` to `C=C(C)COc1ccc(-c2n[nH]c(C)c2-c2ccccc2OC)c(O)c1`, the IC50 rises from 8.47 µM to 13.6 µM (1.6-fold).

`CCCn1nnc(NC(=O)COc2ccc(C3CCCCC3)cc2)n1` and `Cc1nn(-c2ccccc2)c(Cl)c1C(=O)Nc1nnc(C2CCCC2)s1` are within 1.5-fold of each other in IC50: 9.4 µM for the first, 8.48 µM for the second.

Compared with `CCCc1ccc(Oc2cn[nH]c2-c2ccc(O)cc2O)cc1`, `COc1ccc(CCN2C(=O)c3[nH]nc(-c4ccccc4O)c3C2c2ccc(C)cc2)cc1OC` (stereo not given) is 58-fold higher in IC50: 0.24 µM for the first, 13.8 µM for the second. The first is the more potent here.

First: Cc1ccc(NC(=O)CSC2=C(C#N)C(c3ccco3)C3=C(CC(C)(C)CC3=O)N2)cc1 (stereo not given)
Second: CC(=O)Nc1cccc(NC(=O)CSc2ncc(-c3ccc(Cl)cc3)n2Cc2ccco2)c1
The IC50 of the first is 3-fold higher: 8.92 µM for the first, 2.99 µM for the second. The second is the more potent here.

Going from `Cc1ccc(-c2nnc(N3CCN(c4ccccn4)CC3)c3ccccc23)cc1` to `C(=C\c1ccccc1)/CN1CCN(c2ncnc3c2oc2ccccc23)CC1`, the IC50 rises from 4.28 µM to 10.2 µM (2.4-fold). The first is the more potent here.

`CC(C)CCOC(=O)c1c(N)n(CC2CCCO2)c2nc3ccccc3nc12` (stereo not given) and `COc1ccc(NC(=O)N2CCCC(c3nc(-c4ccc(C(C)C)cc4)no3)C2)cc1` (stereo not given) are within 1.5-fold of each other in IC50: 18.3 µM for the first, 16.9 µM for the second.

First: CCCCN1C(=O)NC(=O)C2(Cc3c(nc4c(C)cccn4c3=O)N3CCc4ccccc4C32)C1=O (stereo not given)
Second: CCCCCn1c(N2CCC(Cc3ccccc3)CC2)nc2c1c(=O)[nH]c(=O)n2C
The IC50 of the first is 1.9-fold lower: 3.2 µM for the first, 6.18 µM for the second. The first is the more potent here.

Going from `Cc1onc(-c2ccccc2)c1C(=O)Nc1nnc(COc2ccc(Cl)cc2)s1` to `N#Cc1nc(COc2ccc(-c3ccccc3)cc2)oc1NCc1cccnc1`, the IC50 rises from 2.99 µM to 8.6 µM (2.9-fold).

Compared with `Clc1ccc(COC(Cn2ccnc2)c2ccc(Cl)cc2Cl)cc1` (stereo not given), `N#Cc1nc(-c2ccc(OCc3ccccc3)cc2)oc1NCCCn1ccnc1` is 2.7-fold higher in IC50: 2.27 µM for the first, 6.08 µM for the second. The first is the more potent here.

Going from `COc1cc2c(C#N)c(N3CCc4ccccc4C3)nc(N)c2c(N)n1` to `Oc1c(CN2CCc3ccccc3C2)cc(Cl)c2cccnc12`, the IC50 falls from 23.5 µM to 8.71 µM (2.7-fold).

Compared with `O=C(CNCCC1=CCCCC1)Nc1ccccc1N1CCCCC1`, `Nc1nc(CN2CCN(c3cccc(Cl)c3)CC2)nc(N2CCCc3ccccc32)n1` is 2.6-fold lower in IC50: 11.2 µM for the first, 4.27 µM for the second.

Compared with `Cc1cc(NC(=O)Cn2nnc3sc4c(c3c2=O)CCC(C(C)(C)C)C4)no1` (stereo not given), `COc1ccc(-c2cc(C(=O)N3CCCc4ccccc43)no2)cc1` is 2.6-fold higher in IC50: 7.77 µM for the first, 20.5 µM for the second.

`Cc1ccc(-c2noc(CSc3nnnn3C3CCCCC3)n2)cc1` and `CCc1ccccc1N(C)C(=O)CCc1nc(-c2ccc(C)cc2)no1` are within 1.5-fold of each other in IC50: 12.9 µM for the first, 13.8 µM for the second.

First: O=C(Nc1nc(-c2cc(Cl)sc2Cl)cs1)c1cccs1
Second: CCCc1cc(C(=O)Nc2cccc(Cl)c2)no1
The IC50 of the first is 8.6-fold lower: 1.69 µM for the first, 14.6 µM for the second. The first is the more potent here.

Compared with `O=S(=O)(Nc1nc2ccccc2s1)c1ccc(Br)s1`, `O=c1[nH]c2ccc(S(=O)(=O)N3CCN(c4ccccc4F)CC3)cc2s1` is 15-fold higher in IC50: 3.88 µM for the first, 57 µM for the second.

Compared with `N#Cc1ccc(NC(=O)Nc2ccc(Cl)cc2)cc1`, `COc1ccc(-c2noc(Cc3ccc(Cl)cc3)n2)cc1OC` is 140-fold higher in IC50: 0.52 µM for the first, 75 µM for the second. The first is the more potent here.

`Cc1ccc(Nc2nc(CSc3nnnn3-c3ccccc3)cs2)cc1` and `C(=C\c1ccccc1)/CSc1nnc(-c2ccccn2)n1Cc1ccco1` are within 1.5-fold of each other in IC50: 11.5 µM for the first, 12 µM for the second.

`COc1ccc(-c2nc3oc4cc(OC)ccc4c(=O)c3c(=O)n2Cc2ccco2)cc1` and `O=C1c2[nH]nc(-c3ccccc3O)c2C(c2ccccc2)N1Cc1ccco1` (stereo not given) are within 1.5-fold of each other in IC50: 2.33 µM for the first, 2.45 µM for the second.

First: CC(C)(C)n1c(O)c(C=Nc2ccc3c(c2)CCC3)c(=O)[nH]c1=O
Second: Cc1cccc(N2CCN(C(=O)Cc3c(C(=O)O)[nH]c4ccc(Cl)cc34)CC2)c1C
The IC50 of the first is 1.7-fold higher: 12.8 µM for the first, 7.52 µM for the second.

Going from `Cc1ccc(S(=O)(=O)N(Cc2ccc(F)cc2)Cc2ccco2)cc1` to `O=C(NCc1ccco1)c1cc2sccc2n1Cc1ccccc1`, the IC50 rises from 7.01 µM to 14.4 µM (2.1-fold). The first is the more potent here.

Compared with `CCCOC(=O)/C(C(N)=NCc1ccccc1)=C(\O)OCCC`, `CCn1cc(C(=O)O)c(=O)c2cnc(N3CCN(C(=O)Nc4ccccc4)CC3)nc21` is 16-fold lower in IC50: 16.4 µM for the first, 1.01 µM for the second.

Going from `O=C(c1ccc2c(=O)n(C3CCCC3)c(=S)[nH]c2c1)N1CCN(C2CCCCC2)CC1` to `COc1ccccc1-c1cc(C(=O)NC(C)c2ccccc2)no1` (stereo not given), the IC50 rises from 15 µM to 37.7 µM (2.5-fold).

`CCSc1nnc(NC(=O)CSc2nccn2-c2cccc(C)c2C)s1` showed an IC50 of 5.29 µM.
